Source: PubChem BioAssay
MrgX1 allo act: allosterically activates human MrgX1 receptor signaling; Q96LB2; MrgX1-HEK293, Fluo-4 calcium flux, FDSS; hits give high values; B-score at 10 µM; AID 588675; 0.63% of 310,000 active;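 active = plate-corrected calcium response at least 3 library SD above typical, normal starting fluorescence, not activating the receptor alone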;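 also: compound read alongside a low EC10 to EC30 dose of BAM8-22 agonist; peak minus trough fluorescence over baseline measured at the second addition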
RGS4 act: RGS4 potentiation or activation. HEK293 M3R/inducible RGS4, carbachol calcium flux Fluo4; hits give low values. B-score at 10 µM. 0.92% of 310,000 active;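 active = B-score of the integrated calcium signal more than 4 SD below the library mean, with starting fluorescence not abnormally high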;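 also: negative B-score means reduced calcium response which marks RGS4 activation or potentiation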
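Test system: HEK293 cells with stable M3R and inducible RGS4; also added: carbachol at ECmax as muscarinic agonist stimulus; schedule: dye loading 30 min 37 °C, buffer rest 30 min RT; technique: kinetic calcium fluorescence imaging with Fluo4-AM dye, 2 µM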
KCC2 mod: KCC2 (human) Cl- transport modulation; Q9H2X9; KCC2 cells, thallium flux FluoZin-2 fluorescence; B-score of Tl+ flux slope (higher = more flux/activation; lower = inhibition) at 10 µM; 2.2% of 190,000 active;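 active = thallium flux slope and its plate-corrected score both differing from the plate sample mean at a set confidence after two filtering rounds, in either direction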;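 also: slope of fluorescence scaled to starting intensity during 10 to 20 s after thallium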
Target sequence (Q9H2X9 whole entry, looked up): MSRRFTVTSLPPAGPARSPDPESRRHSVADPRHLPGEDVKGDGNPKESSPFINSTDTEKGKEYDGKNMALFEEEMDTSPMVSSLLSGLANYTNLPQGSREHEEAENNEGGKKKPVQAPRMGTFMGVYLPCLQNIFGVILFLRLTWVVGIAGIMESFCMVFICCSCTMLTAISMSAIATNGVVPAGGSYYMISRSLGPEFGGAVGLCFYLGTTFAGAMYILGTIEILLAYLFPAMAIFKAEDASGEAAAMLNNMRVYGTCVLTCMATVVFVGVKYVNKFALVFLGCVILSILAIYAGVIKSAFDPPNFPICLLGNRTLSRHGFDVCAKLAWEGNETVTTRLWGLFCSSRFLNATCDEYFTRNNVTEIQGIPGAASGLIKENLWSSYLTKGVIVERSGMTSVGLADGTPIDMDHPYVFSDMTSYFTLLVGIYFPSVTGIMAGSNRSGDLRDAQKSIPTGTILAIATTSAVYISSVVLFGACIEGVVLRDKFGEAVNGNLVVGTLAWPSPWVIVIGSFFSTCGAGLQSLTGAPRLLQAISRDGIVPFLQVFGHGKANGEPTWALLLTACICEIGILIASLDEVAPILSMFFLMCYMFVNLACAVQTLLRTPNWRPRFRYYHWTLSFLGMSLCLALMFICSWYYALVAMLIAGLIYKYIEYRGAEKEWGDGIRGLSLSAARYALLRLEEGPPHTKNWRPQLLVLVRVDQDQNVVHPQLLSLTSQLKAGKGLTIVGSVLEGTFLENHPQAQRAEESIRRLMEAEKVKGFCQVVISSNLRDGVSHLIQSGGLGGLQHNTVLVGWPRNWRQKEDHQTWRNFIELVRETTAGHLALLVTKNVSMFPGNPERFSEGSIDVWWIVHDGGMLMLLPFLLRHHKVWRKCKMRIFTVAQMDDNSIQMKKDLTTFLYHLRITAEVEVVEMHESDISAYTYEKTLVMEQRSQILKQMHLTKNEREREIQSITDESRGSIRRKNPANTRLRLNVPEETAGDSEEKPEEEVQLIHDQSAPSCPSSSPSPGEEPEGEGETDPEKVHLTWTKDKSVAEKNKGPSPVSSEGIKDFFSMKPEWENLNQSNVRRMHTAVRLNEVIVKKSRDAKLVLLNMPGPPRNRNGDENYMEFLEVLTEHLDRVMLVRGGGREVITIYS
MrgX1 ag: activates human MrgX1 receptor signaling. MrgX1-HEK293 cells, Fluo-4 calcium fluorescence, agonist mode; hits give high values. Q96LB2. B-score at 10 µM. AID 588627. 0.44% of 310,000 active;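 active = calcium response B-score plate-corrected fluorescence ratio at least 3 library SD, with starting fluorescence B-score inside 5 SD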
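Test system: HEK293 cells stably expressing human MrgX1 receptor; Input: fifteen thousand cells per well; Dosing: compound delivered in addition one of three; Schedule: overnight seeding, then 1 h dark dye loading; Technique: Fluo-4 NW calcium fluorescence; Measure: B-scored fluorescence response ratio; Controls: positive and negative controls per plate.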
RGS4 block: human RGS4 inhibition | P49798 | HEK293 M3R/RGS4 inducible, Fluo-4 calcium flux; hits give high values; triggered by carbachol at its EC20 | B-score at 10 µM | 0.45% of 310,000 active | AID 463165;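 active = B-score, a plate-corrected calcium signal, over three deviations above library mean, with baseline fluorescence within five deviations of library mean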;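 also: RGS4 expression induced by doxycycline in cells with stable M3 receptor; B-score is computed from the integrated fluorescence ratio over baseline after carbachol; higher B-score means a larger calcium signal and so more RGS4 inhibition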
MrgX1 antagonist: antagonists of human MrgX1 receptor. MRGX1-HEK293 calcium flux, Fluo-4, BAM8-22 antagonism; hits give low values. 1.3% of 310,000 active. AID 588676. Q96LB2. B-score at 10 µM;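 active = calcium-response B-score plate-corrected more than 3 library SD below zero, starting fluorescence within 5 deviations, no agonist response on first addition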;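 also: peak minus trough fluorescence over baseline after final BAM8-22 challenge near maximal dose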
KCC2 sec1: KCC2 (human) modulation, secondary assay | normalised thallium flux (F/F0 slope) at 10 µM | HEK293-KCC2, thallium flux, FluoZin2 fluorescence; hits give high values | 15% of 3,700 active | shares compounds with KCC2 mod;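 active = thallium flux slope above the same plate's solvent-only control mean plus 3 SD; inconclusive = the two replicate wells disagree; inactive = no significant difference from solvent-only control wells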
KCC2 bumet counter: bumetanide-insensitive thallium flux in KCC2 cells with ouabain, counter-screen; shares compounds with KCC2 mod; HEK293-KCC2 + bumetanide/ouabain, thallium flux FluoZin2; hits give high values; normalized thallium flux at 10 µM; 49% of 3,700 active;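 active = thallium entry rate above the same plate's blocked-transporter control wells by more than 3 SD; inconclusive = the two repeat wells disagree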;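 also: raw slope of fluorescence over initial fluorescence between 10 and 20 s after thallium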
KCC2 secondary2: KCC2 (human) modulation, second secondary assay; normalized thallium flux at 10 µM; shares compounds with KCC2 mod; HEK293-KCC2, thallium flux FluoZin2 fluorescence; actives lie on both sides; F/F0 rise rate, 10–20 s post-thallium; 23% of 3,700 active;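 active = thallium flux slope more than 3 SD above or below the plate's solvent-only control mean, mostly below; inconclusive = the two repeat wells disagreed; inactive = no significant shift from solvent-only controls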;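 also: raw slope with 0.1% DMSO as baseline and bumetanide as block control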
HEK293 Tl flux: counter-screen for KCC2 modulators: effect in parental HEK293 cells; thallium flux rate (normalised fluorescence) at 10 µM; shares compounds with KCC2 mod; AID 1716; thallium flux FluoZin2, ouabain; baseline-ratio fluorescence slope, 10–20 s after thallium; 46% of 3,700 active;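 active = thallium flux rate significantly above the same plate's solvent-only control wells, beyond their mean plus 3 SD; inconclusive = the two replicate wells gave conflicting results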
KCC2 retest ouab: modulates human KCC2 on retest with ouabain; shares compounds with KCC2 mod; HEK293-KCC2, thallium flux FluoZin2 fluorescence; bidirectional: low = inhibitor, high = activator; raw Tl+ flux slope (below DMSO = inhibition, above = activation) at 10 µM; 48% of 3,700 active;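 active = thallium flux slope beyond 3 SD from same-plate DMSO control mean in most replicates, usually higher, sometimes lower; inconclusive = repeat tests gave conflicting results; inactive = no significant difference from controls in most replicates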;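 also: slope of initial-normalized fluorescence between seconds 10 and 20 after thallium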
HEK counter2: parental HEK flux effect, counter-screen 2; shares compounds with KCC2 mod; HEK293 parental, thallium flux FluoZin-2 fluorescence slope; thallium flux slope at 10 µM; 33% of 3,700 active; AID 1718;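 active = thallium flux slope above the same plate's solvent-control mean plus 3 SD in both duplicate wells; inconclusive = duplicate wells that disagreed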;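 also: run without ouabain in cells lacking the KCC2 cotransporter; slope of fluorescence scaled to its starting value between 10 and 20 s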
Numbers without * were called inactive; i = inactive; ? = inconclusive; . = no result shown. Rows were chosen to be rich in hits. Some 4.7% of all compounds tested hit in one or more screens of this group.

SMILES	MrgX1 allo act	RGS4 act	KCC2 mod	MrgX1 ag	RGS4 block	MrgX1 antagonist	KCC2 sec1	KCC2 bumet counter	KCC2 secondary2	HEK293 Tl flux	KCC2 retest ouab	HEK counter2
CCCCCn1c(=S)[nH]c2ncccc2c1=O	i	i	57*	i	i	i	0.038*	0.12*	0.046*	?	0.094*	0.036*
COC(CNC(=O)c1cccc(-n2c(=S)[nH]c3cc(Cl)ccc3c2=O)c1)OC	i	i	4.4*	i	i	i	?	0.021*	0.034	0.015*	?	0.012*
O=C(N/N=C/c1cn(-c2cccs2)nc1-c1ccccc1)c1ccccc1O	i	i	5.4*	i	i	-8.3*	0.0096	0.019*	0.032	0.011*	0.023	?
CC(=O)Nc1cccc2ncccc12	i	i	0.84	i	i	i	.	.	.	.	.	.
CC1(C)CC(=O)C2=C(C1)c1c(ccc3ccccc13)NC2c1cc([N+](=O)[O-])cc([N+](=O)[O-])c1O (configuration not stated)	i	i	-4.5*	i	i	i	0.0053	0.005	0.027*	?	0.016*	0.01
COC(=O)[C@@H]1C[C@]2(Br)c3ccccc3N(S(=O)(=O)c3ccccc3)[C@@H]2N1C(=O)OC	i	i	.	i	i	i	.	.	.	.	.	.
CN(C)c1ccc(S(=O)(=O)NCC(=O)N2CCN(c3ccccc3)CC2)cc1[N+](=O)[O-]	i	i	.	i	i	i	.	.	.	.	.	.
CCOc1ccc(/C=N/n2cc(-c3ccccc3)[nH]c2=S)cc1	i	i	28*	i	i	i	?	0.057*	0.033	0.026*	0.053*	0.012*
Cc1ccc(NC(=O)c2ccccc2SCC(=O)N2CCCC2)cc1S(=O)(=O)N(C)C	i	i	.	i	i	i	.	.	.	.	.	.
COc1ccc(-c2cc(C(=O)Nc3ccc(Cl)cc3Cl)c3ccccc3n2)cc1OC	i	i	-0.3	i	i	i	.	.	.	.	.	.
O=C(COC(=O)c1cc(=O)[nH]c(=O)[nH]1)Nc1cccc(S(=O)(=O)N2CCOCC2)c1	i	i	0.25	i	i	i	.	.	.	.	.	.
CCOc1cc(/C=N/NC(=O)c2cc3c(ccc4ccccc43)o2)ccc1O	i	i	.	i	i	i	.	.	.	.	.	.
Nc1nc(CN2CCCCCC2)nc(Nc2ccccc2)n1	i	i	-0.092	i	i	i	.	.	.	.	.	.
Cc1ccc2c(C)nc(Nc3nc(CSc4nnc(C)s4)cc(=O)[nH]3)nc2c1	i	i	-0.024	i	i	i	0.01	0.0063	0.033	0.008	0.02	?
Cc1ccc2c(c1)nnn2C1CCN(S(=O)(=O)c2ccc3ccccc3c2)CC1	i	i	-1.6	i	i	i	.	.	.	.	.	.
C=CCn1c(SCC(=O)c2ccc(F)cc2)nnc1-c1ccc2c(c1)OCO2	i	i	-3.7*	i	i	i	0.0077	0.0048	0.031	0.007	0.015*	0.011
Cc1cc(C)c(NC(=O)CN(c2ccccc2)S(=O)(=O)N(C)C)c(C)c1	i	i	5.2*	i	i	i	0.0092	0.0052	0.034	0.0069	0.021	0.01
O=C(C1CCCN(S(=O)(=O)c2cccc3nsnc23)C1)N1CCc2ccccc21 (configuration not stated)	i	i	.	i	i	i	0.0065	0.0071	0.031	?	0.024	0.011
Cc1ccc(CN2CC(C(=O)NCC(=O)Nc3c(C)cccc3C)CC2=O)cc1 (configuration not stated)	i	i	.	i	i	i	.	.	.	.	.	.
Cc1cc(C(=O)NNC(=O)c2cccc(Cl)c2)no1	i	i	7.4*	i	i	i	0.0068	0.014*	0.032	0.014*	?	0.018*
CC(C)c1ccc(NS(=O)(=O)c2ccc(N3C(=O)CCC3=O)cc2)cc1	i	i	-0.69	i	i	i	.	.	.	.	.	.
Cc1ccc(CCNC(=O)c2nnc(CS(=O)(=O)c3ccccc3)o2)cc1	i	i	.	i	i	i	.	.	.	.	.	.
O=C(NCCO)/C(=C/c1ccc(Br)cc1)NC(=O)c1cccs1	i	i	.	i	i	i	0.0084	0.0068	0.03	0.0067	0.02	0.0098
CN(C(=S)NC(=O)C1(C)CC1(Cl)Cl)c1ccccc1 (configuration not stated)	i	i	5.1*	i	i	i	0.022*	0.026*	?	0.02*	0.027*	0.02*
COc1ccc(N(C)S(=O)(=O)c2ccc(Cl)c(C(=O)NCCc3ccc(Cl)cc3)c2)cc1	i	i	-6.1*	i	i	i	0.013	0.0031	0.018*	0.0054*	0.0095*	0.0086
CC1CCC/C(=N/NC(=O)c2ccccc2-n2cccc2)C1 (configuration not stated)	i	i	-0.16	i	i	i	.	.	.	.	.	.
O=c1[nH]c(=O)n(C2CCCO2)cc1Br (configuration not stated)	i	i	3.9*	i	i	i	0.0087	0.0071	0.034	0.0078	0.021	0.01
COc1ccc(S(=O)(=O)Nc2ccc(F)cc2F)cc1C(=O)N1CCOCC1	i	i	.	i	i	i	.	.	.	.	.	.
S=c1[nH]nc(-c2ccccn2)n1/N=C/c1ccc(Cl)c(Cl)c1	i	i	41*	i	i	i	0.0056	0.11*	0.054*	0.041*	0.067*	0.031*
O=C(NNC(=S)NC(=O)c1ccccc1[N+](=O)[O-])c1ccccc1	i	i	1.1	i	i	i	.	.	.	.	.	.
